Entries after “also recorded” stand apart in the source; their conditions may differ. Each block holds one compound with its values, some of them ahead of it. Ends that are not written are not given here.
Legend:
[1] = system: TGF-β responsive SBE(CAGA)12-luciferase reporter, Mv1Lu cells; experiment: Reporter gene assay, SBE; assay type: cell-based, mink; settings: 10 μM SB-431542; 10 pM TGF-β1
Summary of the method: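 Mv1Lu cells stably carrying the SBE(CAGA)12-Luc reporter were grown in DMEM with 10% FBS. About 4000 cells were plated and left to attach overnight. Medium was changed to DMEM with 0.2% FBS 4 h before treatment. Cells received TGF-β1, TGF-β1 with serial dilutions of test peptide, or peptide alone, with untreated cells as control, in triplicate. After 18-24 h, Bright-Glo luminescence was normalised to cell number by CellTiter-Glo.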

ActRII-ED = experiment: SPR, ActRII-ED; assay type: binding, human; settings: verification of immobilized receptor activity
Summary of the method: (§1)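 In a separate run, recombinant human β-glycan-ED (residues 21-781), BMPR-IA-ED (Gln24-Arg152, Fc chimera) and ActRII-ED (Ser25-Pro134, Fc chimera) were amine-coupled on a CM5 chip to about 1600, 3300 and 4300 RU. Serial dilutions of peptide-bearing dendrimer in HBS, within 2.9 nM–6 μM, were injected for 5 min with 5 min dissociation at 10 μL/min. Reference subtraction and HCl regeneration were used.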

BMPR-IA-ED = experiment: SPR, BMPR-IA-ED; assay type: binding, human; settings: verification of immobilized receptor activity
Summary of the method: as §1

TβRI-ED [2] = target: T1, TβRI-ED (Homo sapiens, UniProt P36897); experiment: competition ELISA; assay type: binding
T1 sequence (P36897 25-125): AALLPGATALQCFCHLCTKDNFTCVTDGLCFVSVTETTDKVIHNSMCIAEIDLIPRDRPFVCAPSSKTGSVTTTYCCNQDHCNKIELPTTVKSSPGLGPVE
Summary of the method: (§2)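 Equimolar TβRI-ED (residues 1-101, 1.0 μg) or TβRII-ED (1-137, 1.5 μg), E. coli-expressed and refolded, was coated at 4 °C for 12 h. For Kd, M13 phage clones at various concentrations were bound for 1 h at room temperature in 2% BSA/PBS/0.5% Tween 20, with BSA wells as control. For IC50, fixed phage near its apparent Kd was mixed with varying peptide. Read-out was anti-M13-HRP, then ABTS/H2O2 for 30 min and A405; mean ± SD.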

[3] = target: T2, TβRII-ED (residues 1-137) (Homo sapiens, UniProt P37173); experiment: competition ELISA; assay type: binding
Summary of the method: as §2

[4] = target: T2, TβRII-ED (residues 1-137); experiment: SPR, TβRII-ED; assay type: binding
Summary of the method: (§3)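 CM5 chip with HBS (pH 7.4) running buffer. TβRI-ED (residues 7-91), TβRII-ED (1-137) and endoglin-ED (26-586) were amine-coupled (EDC/NHS) from 20 μg/mL in 10 mM NaOAc pH 5.0 to about 3600, 1900 and 7300 RU, then blocked with ethanolamine. The protein-free reference signal was subtracted. Surfaces were regenerated with 100 mM HCl for 30 s.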

TβRII = settings: read-out: Kd (binding to two copies of TβRII); approximate (~) range; cited from earlier work
TβRI-ED (residues 7-91) = target: T3, TβRI-ED (residues 7-91) (Homo sapiens, UniProt P36897); experiment: SPR, TβRI-ED; assay type: binding; settings: TGF-β1 41 pM to 30 nM
T3 sequence (P36897 31-115): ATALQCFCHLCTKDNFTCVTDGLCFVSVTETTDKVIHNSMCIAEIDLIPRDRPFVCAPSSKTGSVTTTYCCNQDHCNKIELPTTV
Summary of the method: as §3

monomeric TβRII-ED = settings: previous SPR studies; cited from earlier work
[5] = target: artificially dimerized TβRII-ED; settings: previous SPR studies; cited from earlier work
TβRI-ED [6] = settings: TGF-β alone; cited from earlier work

Compound: NC(=O)c1ccc(-c2nc(-c3ccc4c(c3)OCO4)c(-c3ccccn3)[nH]2)cc1 [SB-431542]
inhibition of TGF-β-induced luciferase gene expression [1]: completely blocked; also recorded: inhibited TGF-β regulated luciferase gene expression

binding of BMP-4 (ActRII-ED): ability to bind BMP-4
binding of BMP-4 (BMPR-IA-ED): ability to bind BMP-4
Compound: BMP-4: known ligand of BMPR-IA and ActRII

IC50 (TβRI-ED [2]): 110 µM
Kd (TβRI-ED [2]): ~10 µM
IC50 [3]: 156 µM
Kd [3]: ~10 µM
Compound: LTGKNFPMFHRN [Pep1]

IC50 (TβRI-ED [2]): 256 µM
Kd (TβRI-ED [2]): ~10 µM
IC50 [3]: 274 µM
Kd [3]: ~10 µM
Compound: MHRMPSFLPTTL [Pep2]

Kd ([4]; read-out: apparent Kd, TGF-β1 41 pM to 30 nM, dose dependent SPR responses, surface a mixture of monomeric and dimeric receptor): ~0.0014 µM
Compound: TGF-β1: Recombinant human TGF-β1, disulfide-linked homodimer growth factor
Kd (TβRII): 0.005 to 0.03 nM
binding to TβRI-ED surface (TβRI-ED (residues 7-91)): did not bind detectably; also recorded: no observable affinity
Kd (monomeric TβRII-ED): ~0.1 µM
Kd [5]: ~5 pM

Compound: TGF-β3: TGF-β isoform 3
Kd (TβRII): 0.005 to 0.03 nM

saturating concentration ([4]; binding to TβRII-ED, SPR): 10 nM
Compound: TGF-β: transforming growth factor β, generic wording; TGF-β1 in the authors' own experiments
affinity for TβRI-ED (TβRI-ED [6]): weak affinity
